Measured values taken from publication PMC2856757 (Journal of structural biology, 2010).

Experiments:
Format in all cases: physicochemical
[1] = Circular dichroism spectra; conditions: 5°C; for [θ]222 Benign (mean residue ellipticity at 222 nm): CD, peptide 211μm to 265μm (0.2 mg/ml), 1 mm cell, average of 6 scans; for [θ]222 Benign (mean residue ellipticity at 222 nm) / [θ]222/[θ]208 Benign: benign buffer (100mM KCl, 50mM PO4, pH 7); for [θ]222/[θ]208 50% TFE / [θ]222/[θ]208 Benign: ratio of mean residue ellipticity at 222 nm and 208 nm; for [θ]222/[θ]208 50% TFE: 50/50 benign buffer/TFE (v/v)
Summary of the method: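 Disulfide-bridged peptides (N-acetylated, C-amidated, N-terminal Cys-Gly-Gly, air-oxidised overnight at 4°C in 100mM ammonium bicarbonate pH 8.3). Stocks of 2mg/mL in benign buffer are diluted to 0.2 mg/ml in benign buffer or buffer with 50% TFE. Concentration is by amino acid analysis. Scans run 190–255 nm in 0.5 nm steps at 50 nm per minute. Ellipticity is converted to molar ellipticity using mean residue weight, path length and concentration.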

[2] = Thermal denaturation by circular dichroism spectroscopy at 222 nm; conditions: CD at 222 nm, benign buffer (100mM KCl, 50mM PO4, pH 7), 5°C to 90°C in 0.5°C increments, 60°C/hour, from plot of fraction folded versus temperature
Summary of the method: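 Disulfide-bridged two-stranded peptides (air-oxidised overnight at 4°C in 100mM ammonium bicarbonate, pH 8.3) diluted to 0.2 mg/ml in 100mM KCl, 50mM PO4, pH 7 (1 mm cell). Concentration by amino acid analysis. Ellipticity at 222 nm scanned 5°C to 90°C, 0.5°C steps, 60°C/hour. Fraction folded from observed, fully folded and fully unfolded ellipticities. Tm is the 50%-unfolded temperature; ΔTm is taken versus native peptide.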

[3] = RP-HPLC temperature profiling of peptide self-association; conditions: Gemini C18, 100mM NaClO4, 10mM NH4H2PO4, pH 7, 2%B per minute, 5°C - 80°C in 3°C increments, peptide 1.7mg/ml, retention times normalized to 5°C minus random coil control peptide
Summary of the method: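 Gradient is 0-100%B over 50 minutes; eluent B is 50/50 H2O/CH3CN with the same salts. Retention time at each temperature minus that at 5°C gives the normalised value. Association parameter = peptide normalised value minus control normalised value; the maximum is reported.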

[4] = listed as R101A/L110A/K112A/K118A

Substance | [θ]222 Benign (mean residue ellipticity at 222 nm) [1] | [θ]222/[θ]208 50% TFE [1] [deg cm^2 dmol^-1] | [θ]222/[θ]208 Benign [1] [deg cm^2 dmol^-1] | [θ]222/[θ]208 Benign ([1]; listed as native peptide) | Tm (temperature at which 50% of the peptide is unfolded) [2] [°C] | PA,Max (maximum association parameter, self-association) [3] | Tm (temperature at which 50% of the peptide is unfolded) [2, 4] | PA,Max (maximum association parameter, self-association) [3, 4]
Native: native tropomyosin 85-119 coiled-coil sequence with N-terminal Cys-Gly-Gly linker, N-acetylated, C-amidated, disulfide-bridged (Ac-CGGVASLNRRIQLVEEELDRAQERLATALQKLEEAEKA-NH2; also: disulfide-bridged two-stranded dimer (linker Cys); UniProt P09493 85-119, looked up, fragment) | -36,213 deg cm^2 dmol^-1 | 0.96 | 1.08 | greater than 1 deg cm^2 dmol^-1 | 52.9 | 3.4 | – | –
TM3: TM85-119 analog with K112A/K118A substitutions (VASLNRRIQLVEEELDRAQERLATALQALEEAEAA; not fully specified; Cys-Gly-Gly linker; UniProt P09493 85-119, looked up, variant K112A K118A) | -29,457 deg cm^2 dmol^-1 | 0.97 | 1.08 | – | 45.3 | 2.4 | – | –
TM4: TM85-119 analog with R101A substitution (VASLNRRIQLVEEELDAAQERLATALQKLEEAEKA; not fully specified; Cys-Gly-Gly linker; UniProt P09493 85-119, looked up, variant R101A) | -34,390 deg cm^2 dmol^-1 | 0.96 | 1.08 | – | 46.0 | 1.8 | – | –
TM7: TM85-119 analog with R101A/L110A/K112A/K118A substitutions (VASLNRRIQLVEEELDAAQERLATAAQALEEAEAA; not fully specified; Cys-Gly-Gly linker; UniProt P09493 85-119, looked up, variant R101A L110A K112A K118A) | -9,578 deg cm^2 dmol^-1 | 0.97 | 0.86 | – | <5 | 0 | less than 5 °C | zero
TM2: TM85-119 analog with K118A substitution (VASLNRRIQLVEEELDRAQERLATALQKLEEAEAA; not fully specified; Cys-Gly-Gly linker; UniProt P09493 85-119, looked up, variant K118A) | -30,548 deg cm^2 dmol^-1 | 0.97 | 1.08 | – | 48.7 | 2.7 | – | –
